This is a sample that favours compounds with a hit; in the whole collection about 1.5% have one here.
aDG glyco up – alpha-DG glycosylation activation; Pro5-aDG cells, alpha-DG glycosylation AlphaScreen (IIH6); 0% Pro5, 100% B10-LARGE cell signal; activation, % at 10 µM; hit rate 0.22% among 360,000;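 active means activation of at least 8% versus controls, or a plate z-score of at least 8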;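 further: Pro5 are CHO cells carrying HIG-tagged alpha-DG that lacks glycosylation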
HNF4A DNA FP – change in binding of human HNF4 alpha to DNA; P41235; HNF4a-FITC DNA binding, fluorescence polarization, 1 h; activity change, % at 10 µM; hit rate 0.3% among 360,000; AID 1224865; in the data active means activity change above about 30%, passing the limit was not always enough
Target sequence (P41235 whole entry, looked up): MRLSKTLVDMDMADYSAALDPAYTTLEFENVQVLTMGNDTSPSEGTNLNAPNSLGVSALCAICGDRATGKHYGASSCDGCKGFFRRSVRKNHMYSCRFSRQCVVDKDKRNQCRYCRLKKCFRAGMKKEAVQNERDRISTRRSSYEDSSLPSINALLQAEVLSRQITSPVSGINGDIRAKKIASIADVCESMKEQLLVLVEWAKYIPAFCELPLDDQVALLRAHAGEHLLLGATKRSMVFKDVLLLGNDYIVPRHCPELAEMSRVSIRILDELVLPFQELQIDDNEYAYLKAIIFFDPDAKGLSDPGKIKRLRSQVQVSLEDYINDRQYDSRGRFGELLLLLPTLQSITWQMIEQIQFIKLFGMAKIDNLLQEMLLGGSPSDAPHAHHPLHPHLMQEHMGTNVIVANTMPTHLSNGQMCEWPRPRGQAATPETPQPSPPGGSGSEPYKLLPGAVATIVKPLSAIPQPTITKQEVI
Rev-erbA mod – modulators of human Rev-erb alpha DNA binding. hit rate 0.79% among 370,000. Rev-erbα–FITC-DNA binding, fluorescence polarization, 90 min. activity, % at 10 µM. AID 1259318. P20393;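 active means activity above about 14%, limit read from the data; passing the limit was not always enough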;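 further: 0% = DMSO wells with 35 nM protein and 100% = DMSO wells with 750 nM protein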
CSN deneddyl inh – inhibitors of human CSN-mediated cullin deneddylation. Q92905. Purified CSN, SCF-Nedd8-OG deneddylation, fluorescence polarization. inhibition, % at 12.5 µM. hit rate 0.38% among 360,000. AID 651999;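 active means pattern-corrected inhibition above about 35%, with an unprinted fluorescence ratio check between 0.5 and 1.5, limit read from the data, passing the limit was not always enough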;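 further: 0% = enzyme with substrate and 100% = substrate without enzyme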
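assay system = purified human Csn5 enzyme expressed in HEK293T cells | amount = 0.24 nM enzyme | buffer or medium = Tris/NaCl/DTT buffer, pH 7.5 | reagent = 10 nM SCFSkp2-Nedd8OG | compound = one concentration, 12.5 µM, 0.25% DMSO | times = 90 min reaction at room temperature | signal = FP | read-out basis = % inhibition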
aDG conf – alpha-DG glycosylation activation, confirmation | shares compounds with aDG glyco up | Pro5-aDG cells, IIH6 AlphaLISA; scaled to LARGE-overexpressing B10 cells as 100% | activation, % at 10 µM (by protocol) | hit rate 17% among 600 | AID 651671;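 active means activation of at least 7% in one or more replicates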;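 further: cells exposed to compound for two days before detection; 0% = DMSO-treated Pro5 cells and 100% = DMSO-treated B10-LARGE cells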
CSN deneddyl val – validation of inhibitors of human CSN-mediated cullin deneddylation; shares compounds with CSN deneddyl inh; hit rate 62% among 540; AID 720654; inhibition, % at 16.6 µM; Csn5 deneddylation of SCF-Nedd8OG, fluorescence polarization, 90 min; in the data active means inhibition above about 50%;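 further: 0% = DMSO with enzyme and 100% = no enzyme wells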
MMP-2 counter – MMP-2 (human) inhibition, counter-screen for CSN hits; shares compounds with CSN deneddyl inh; recombinant MMP-2, FRET substrate fluorescence, 60 min; inhibition, % at 16.6 µM; hit rate 33% among 540; AID 720655;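 active means corrected plate-normalized z-score of 5 or more, or -5 or less, or inhibition of 15% or more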;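 further: plate controls were DMSO wells with enzyme for no effect and buffer wells lacking MMP-2 for full effect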
Thrombin cntr – blocks bovine thrombin in a CSN deneddylation counter-screen | shares compounds with CSN deneddyl inh | bovine thrombin cleavage of Ub4-pepOG, fluorescence polarization | inhibition, % at 16.6 µM | hit rate 49% among 540 | AID 720656;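 active means inhibition at or above a set limit, with a fluorescence interference ratio between 0.5 and a set maximum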
HNF4A confirm – change in binding of human HNF4 alpha to DNA, retest. hit rate 99% among 210. shares compounds with HNF4A DNA FP. HNF4A-FITC DNA binding, fluorescence polarization, 1 h. activity change, % at 12.5 µM. AID 1224897; call rule not given here
Rev-erbA confirm – confirmation of modulators of human Rev-erb alpha DNA binding; shares compounds with Rev-erbA mod; Rev-erb alpha FITC-DNA binding, fluorescence polarization, 90 min; activation, % at 25 µM; hit rate 61% among 3,000; AID 1259319;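 active means activation at or above a set limit, or at least 3 SD above the negative control mean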;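 further: 0% = 35 nM protein with DMSO and 100% = 750 nM protein high control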
RORg DNA counter – RORgamma DNA-binding activity, dose-response counter-screen | shares compounds with Rev-erbA mod | purified RORgamma protein-FITC-DNA binding, fluorescence polarization | IC50, µM | hit rate 8% among 910 | AID 1259320;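 active means Compounds whose fitted half-maximal concentration for disrupting protein-DNA binding is below 10 micromolar; the record names Rev-erb in its text, so the target is in doubt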
* marks the source's active call; other numbers are inactive results.

Cc1ccc(OCCCCn2ccnc2C)c(C)c1 was read as aDG glyco up 3.0*, HNF4A DNA FP -2, Rev-erbA mod -4, CSN deneddyl inh -8 and aDG conf -1.
For O=C(N/N=C\c1c(O)ccc2ccccc12)c1ccc(S(=O)(=O)N2CCCCC2)cc1 the results were aDG glyco up 0, HNF4A DNA FP 71*, Rev-erbA mod -5, CSN deneddyl inh 96*, CSN deneddyl val 176*, MMP-2 counter -44* and Thrombin cntr 32.
O=C(O)c1ccc(C=NNC(=O)c2cc(-c3ccc(Cl)cc3)n[nH]2)cc1 was read as Rev-erbA mod -8.
Screening Cc1ccc(-n2c(SCC(=O)c3ccc(F)cc3)nnc2-c2cccnc2)cc1 returned Rev-erbA mod 4.
Screening CCN1/C(=C/c2ccc3cc(C)ccc3[n+]2CC)Sc2ccccc21 returned aDG glyco up 2, HNF4A DNA FP 119*, Rev-erbA mod 111*, CSN deneddyl inh 72*, CSN deneddyl val 66*, MMP-2 counter -23*, Thrombin cntr -61, Rev-erbA confirm 101* and RORg DNA counter >40.
CCOC(=O)/C=C(\C)Sc1cc(O)c2ccccc2c1O was read as aDG glyco up 1, HNF4A DNA FP -4, Rev-erbA mod 1, CSN deneddyl inh 42*, CSN deneddyl val 51*, MMP-2 counter 24* and Thrombin cntr -27.
`CCCCCCCCN1C(=O)[C@@H](CC(=O)NCc2ccc(OC)c(OC)c2)C[C@@]2(C(=O)OC)C1=C[C@H](COCc1ccccc1)O[C@@H]2C` gave Rev-erbA mod -1.
For O=C(O)CCCN1C(=O)/C(=C/C=C/c2ccco2)SC1=S the results were aDG glyco up 1, HNF4A DNA FP -56, Rev-erbA mod -10, CSN deneddyl inh 40*, CSN deneddyl val 45, MMP-2 counter 44* and Thrombin cntr 22*.
`CCOC(=O)CSc1nc2cc3c(cc2cc1C)OCO3` gave aDG glyco up 0, HNF4A DNA FP -1, Rev-erbA mod -2 and CSN deneddyl inh -3.
For CSc1ccccc1NC(=O)C1=CC(c2cccs2)=NS(=O)(=O)N1C the results were aDG glyco up 0, HNF4A DNA FP 2, Rev-erbA mod 4 and CSN deneddyl inh -6.
Screening Cc1ccc(CN2CCCCC(NC(=O)c3ccc(COc4ccccc4)cc3)C2=O)cc1 (stereo not drawn) returned Rev-erbA mod 2.
`CC(C)OC(=O)CSc1nnc2c3ccccc3n(C)c2n1` gave aDG glyco up -1, HNF4A DNA FP -1, Rev-erbA mod 0 and CSN deneddyl inh -3.
For COC(=O)[C@]12C[C@H](CC(=O)NCCc3ccccc3OC)C(=O)N(CCC3=CCCCC3)C1=C[C@H](C1CCCC1)O[C@@H]2C the results were Rev-erbA mod -4.
Screening CCN(CC)CCOC(=O)c1ccc(N/C=C(/C#N)c2nc(-c3cc4ccccc4oc3=O)cs2)cc1 returned aDG glyco up 0, HNF4A DNA FP 161, Rev-erbA mod 1, CSN deneddyl inh 119*, CSN deneddyl val -62, MMP-2 counter -267* and Thrombin cntr 21*.
Screening Cc1nc2ccc3nc(NC(=O)c4ccc5c(c4)OCCO5)sc3c2s1 returned aDG glyco up 7.7*, HNF4A DNA FP 6, Rev-erbA mod 78*, CSN deneddyl inh 9, aDG conf -1, Rev-erbA confirm 39* and RORg DNA counter >40.
`Nc1cc2c3ccccc3ccc2c2ccccc12` gave aDG glyco up 4.7*, HNF4A DNA FP 14, Rev-erbA mod -11, CSN deneddyl inh 46*, aDG conf 0, CSN deneddyl val 82*, MMP-2 counter 9 and Thrombin cntr -15.
`O=C(O)c1ccc(-n2cccc2/C=N\NC(=O)c2cc3cc(Br)ccc3o2)cc1` gave aDG glyco up 0, HNF4A DNA FP -48, Rev-erbA mod -28, CSN deneddyl inh 43*, CSN deneddyl val 4, MMP-2 counter 21* and Thrombin cntr 22*.
CC(=O)N1CCc2cc(S(=O)(=O)NC3CCN(C(=O)OCc4ccccc4)CC3)ccc21 was read as Rev-erbA mod 4.
COc1cc(/C=C2\SC(=S)N(NC(=O)c3ccc(O)c(OC)c3)C2=O)ccc1O was read as aDG glyco up 0, HNF4A DNA FP 59*, Rev-erbA mod 2, CSN deneddyl inh 64*, CSN deneddyl val 90*, MMP-2 counter -5 and Thrombin cntr 80*.
For Cc1ccc2nc(N(CCCN(C)C)C(=O)c3ccc(S(=O)(=O)N4CCc5ccccc5C4)cc3)sc2c1 the results were aDG glyco up 1, HNF4A DNA FP -1, Rev-erbA mod -7 and CSN deneddyl inh 5.
Screening O=S(=O)(Nc1cc2nc3ccccc3nc2n1Cc1ccccc1)c1ccc(Cl)cc1 returned aDG glyco up 2, HNF4A DNA FP -6, Rev-erbA mod 0, CSN deneddyl inh 70*, CSN deneddyl val 77*, MMP-2 counter -7 and Thrombin cntr 3.
For C#CCN1C(=O)S/C(=C\c2ccc(-c3ccc(C(=O)O)cc3C)o2)C1=O the results were aDG glyco up 0, HNF4A DNA FP -29, Rev-erbA mod -22, CSN deneddyl inh 39*, MMP-2 counter 8 and Thrombin cntr 37*.
Screening CC(C)CC[n+]1ccccc1/C=C/c1ccc(N(C)C)cc1 returned aDG glyco up 0, HNF4A DNA FP 55*, Rev-erbA mod 32*, CSN deneddyl inh 38*, CSN deneddyl val 88*, MMP-2 counter -58*, Thrombin cntr 11, Rev-erbA confirm 30* and RORg DNA counter >40.
Screening CN1CCc2c(sc(NC(=O)c3ccc(S(=O)(=O)N4CCCC4)cc3)c2C(N)=O)C1 returned aDG glyco up 14*, HNF4A DNA FP 36*, Rev-erbA mod 0, CSN deneddyl inh 14, aDG conf 2 and HNF4A confirm 32*.
